Assays:
[1] = target: Sigma non-opioid intracellular receptor 1 (Cavia porcellus, UniProt Q60492); assay: Displacement of [3H]-(+)-pentazocine from sigma 1 receptor in guinea pig brain membranes after 2 hrs by scintillation counting; format: cell membranes, Membrane
[2] = Selectivity ratio of Ki for sigma 2 receptor in rat liver membranes to Ki for sigma 1 receptor in guinea pig brain membranes; format: cell membranes
[3] = Displacement of [3H]di-o-tolylgluanidine from sigma 2 receptor in rat liver membranes after 2 hrs by scintillation counting; format: cell membranes, Membrane
Outline: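 Rat liver membranes (sucrose homogenate; pellet held 30 min at room temperature in 50 mM TRIS pH 8.0; 100 µg protein) incubated with 3 nM [3H]DTG and test compound at 10^-10 to 10^-5 M, at room temperature for 120 min. […] Nonspecific binding with 10 µM DTG. Filtration, then scintillation counting. Duplicates. Ki by Cheng-Prusoff from IC50, mean ± SEM, n = 3.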

[4] = Displacement of [3H]di-o-tolylgluanidine from sigma 2 receptor in rat liver membranes at 1 uM after 2 hrs by scintillation counting; details: Membrane
[5] = target: Sigma non-opioid intracellular receptor 1 (Cavia porcellus) (UniProt Q60492); assay: Displacement of [3H]-(+)-pentazocine from sigma 1 receptor in guinea pig brain membranes at 1 uM after 2 hrs by scintillation counting; format: cell membranes; details: Membrane
Outline: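 Guinea pig brain membranes (about 100 µg protein) incubated with 2 nM [3H]-(+)-pentazocine and 1 µM test compound in 50 mM TRIS pH 7.4 at 37 °C for 120 min. Filtered, then counted by scintillation. […] Result given as % inhibition of radioligand binding.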

[6] = organism: Mus musculus; assay: Analgesic activity in mouse by acetic acid writhing test; format: functional

Sequence of Sigma non-opioid intracellular receptor 1 (Q60492 whole entry): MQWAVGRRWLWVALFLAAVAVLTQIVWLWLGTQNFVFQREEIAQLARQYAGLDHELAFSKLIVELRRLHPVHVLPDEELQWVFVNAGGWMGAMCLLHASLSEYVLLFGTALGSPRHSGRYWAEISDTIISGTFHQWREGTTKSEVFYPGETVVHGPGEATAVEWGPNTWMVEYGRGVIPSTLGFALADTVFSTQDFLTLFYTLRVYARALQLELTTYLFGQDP
Sequence of Sigma non-opioid intracellular receptor 1 (Cavia porcellus) (Q60492 whole entry): as above

Row | Structure (SMILES) | Ki [1] [nM] | Ratio Ki [2] | Ki [3] [nM] | inhibition [4] [%] | inhibition [5] [%] | ED50 [6] [mg/kg]
1 | COC(=O)C[C@@H]1Cc2ccccc2[C@H](CN2CCC(c3ccccc3)CC2)O1 (racemic) | 673 | 1.2 | 785 | – | – | –
2 | COC(=O)C[C@@H]1Cc2ccccc2[C@H](CN2CCCCC2)O1 (racemic) | 510 | – | – | 7 | – | –
3 | Cc1ccccc1NC(=N)Nc1ccccc1C [DITOLYLGUANIDINE] | – | – | 20.2 | – | – | –
4 | OCCC1Cc2ccccc2C2(CCN(CCCc3ccccc3)CC2)O1 (racemic) | 20 | 30 | 617 | – | – | –
5 | COC(=O)CC1Cc2ccccc2C2(CCN(CCCc3ccccc3)CC2)O1 (racemic) | 39 | 15 | 610 | – | – | –
6 | CCN1CCC2(CC1)OC(CCO)Cc1ccccc12 (racemic) | – | – | – | 0 | 0 | –
7 | OCCC1Cc2ccccc2C2(CCN(Cc3ccccc3)CC2)O1 (racemic) | 20 | – | – | 0 | – | –
8 | CCCCN1CCC2(CC1)OC(CCO)Cc1ccccc12 (racemic) | 60 | – | – | 13 | – | –
9 | CN1CCC2Cc3ccccc3C(C1)O2 (stereo not drawn) | – | – | – | – | – | 20
10 | COC(=O)C[C@@H]1Cc2ccccc2[C@H](CCN2CCCCC2)O1 (racemic) | 519 | – | – | – | – | –
11 | COC(=O)C[C@@H]1Cc2ccccc2[C@H](CCN2CCC(c3ccccc3)CC2)O1 (racemic) | 38 | 2.8 | 107 | – | – | –
12 | COC(=O)C[C@@H]1Cc2ccccc2[C@H](CCN2CCCC2)O1 (racemic) | > 1000 | – | – | 0 | – | –
13 | OCC[C@@H]1Cc2ccccc2[C@H](CCN2CCCCC2)O1 (racemic) | – | – | – | 14 | 4 | –
14 | CCCCCCCCN1CCC2(CC1)OC(CCO)Cc1ccccc12 (racemic) | 26 | 9 | 234 | – | – | –
15 | OCC[C@@H]1Cc2ccccc2[C@H](CCN2CCC(c3ccccc3)CC2)O1 (racemic) | 52 | 0.4 | 20 | – | – | –

Reference: ChEMBL document CHEMBL3826898, “Oxa-Pictet-Spengler reaction as key step in the synthesis of novel σ receptor ligands with 2-benzopyran structure” (Bioorg Med Chem, 2016)
